Experimental data: article PMC3751419 (Dalton transactions (Cambridge, England : 2003), 2013)
Blank lines part the entries; values can stand above or below the molecule they belong to.

Experiments:
A431 carcinoma cells = test: Dark and light toxicity with a 740 nm LED lamp, phase contrast images; format: cell-based, human
HFF cells = test: as above; format: cell-based, human; settings: for light enhancement of cytopathic effect compared to dark toxicity, HFF: 740 nm red light 60 minutes, then 24 hours dark
[1] = Stability in aqueous media by ESR and 51V NMR spectroscopy; format: physicochemical
In short: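 A 50 mM DMSO stock was diluted to 4.0 mM in DI water (pH 7.19) and kept in subdued light at room temperature. ESR spectra were recorded at room temperature immediately and at 24, 48 and 72 h. 51V NMR spectra of the 4.0 mM solutions were taken at 0, 24, 48 and 72 h and at seven days. Control: 4.0 mM NaVO3, pH 7.19.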

[2] = system: platinum-resistant colorectal tumours; settings: cited from earlier work
[3] = system: cisplatin-resistant ovarian and testicular cancer cell lines; settings: cited from earlier work
[4] = system: metastases of solid tumours; settings: cited from earlier work
[5] = system: amelanotic malignant melanoma cells; test: Dark and light toxicity with a 60 W tungsten lamp, phase contrast images; format: cell-based, human
In short: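 ATCC amelanotic melanoma line (from a person) grown at 37 °C, 5% CO2 in high-glucose DMEM with 10% FBS, 0.5% pen-strep, 1% glutamine and 1% non-essential amino acids. 10^5 cells/well seeded; after 24 h, medium swapped for test compound at 5 or 20 µM. After 24 h, cells irradiated 30 min with a 60 W tungsten lamp or kept dark. Phase-contrast images at 10x taken 3 h later. Untreated cells served as control.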

[6] = system: murine embryonic fibroblasts; settings: room-light or red-light exposure; cited from earlier work
fibrosarcoma cells = settings: room-light or red-light exposure; cited from earlier work
[7] = 4.0 mM in water, pH 7.19, room temperature, day seven

change in intensity of ESR spectra ([1]; 4.0 mM in water, pH 7.19, room temperature, 0, 24, 48, and 72 hours): no decrease in intensity | vanadium(V) species by 51V NMR [1, 7]: a weak, broad peak at −543 ppm | vanadium(V) species by 51V NMR ([1]; 4.0 mM in water, pH 7.19, room temperature, up to 72 hours): absence of any vanadium(V) species | stability in aqueous media (oxidation of vanadium(IV) centre) ([1]; standing at room temperature, pH 7.19): considerable stability
Molecule: [Ru(pbt)2(phen2DTT)VO(sal-L-tryp)]Cl2
changes in cell morphology of A431 cells (A431 carcinoma cells; 5 μM, dark and light exposure): only slight changes in cell morphology | cytopathic effect on A431 cells (A431 carcinoma cells; 20 μM): anticancer cytopathic effect | light enhancement of cancer cell death compared to [Ru(pbt)2(tpphz)VO(sal-L-tryp)]Cl2 treated cells (A431 carcinoma cells; 740 nm light, A431): more pronounced light enhancement of cancer cell death | light enhancement of cytopathic effect compared to dark toxicity, A431 (A431 carcinoma cells; 740 nm red light 60 minutes, then 24 hours dark): light enhanced cytopathic effects | changes in morphology of HFF cells (HFF cells; 5 μM and 20 μM, dark and light exposure): only minor changes in morphology | light enhancement of cytopathic effect compared to dark toxicity, HFF (HFF cells): no effect

Molecule: [Cl-].[Cl-].[Cl-].[Cl-].[Ru+3].c1ccc2[nH][nH+]cc2c1.c1ccc2[nH]ncc2c1.c1ccc2[nH]ncc2c1 [KP1019]
activity against platinum-resistant colorectal tumours [2]: excellent activity

Molecule: Cc1ccnc2c1ccc1c(C)ccnc12.Cc1ccnc2c1ccc1c(C)ccnc12.O=S(=O)([O-])[O-].[O]=[V+2] [metvan, bis(4,7-dimethyl-1,10-phenanthroline)sulfatooxovanadium(IV)]
effectiveness against cisplatin-resistant ovarian and testicular cancer cell lines [3]: highly effective

Molecule: CS(C)=O.[Cl-].[Cl-].[Cl-].[Cl-].[Ru+3].c1c[nH+]c[nH]1.c1c[nH]cn1 [NAMI-A]
activity against development and growth of metastases of solid tumours [4]: particularly active

Molecule: sodium diaqua-4,4',4”,4”'tetrasulfophthalocyaninecobaltate(II) [Na4[Co(tspc)(H2O)2]]
apoptosis of melanoma cells, dark ([5]; 5.0 and 20.0 μM, incubated in the dark one day): do not show significant apoptosis | impact on melanoma cells under illumination ([5]; 5 or 20 μM, 60 W tungsten lamp 30 minutes): no impact | cytotoxic activity [6]: no cytotoxic activity | cytotoxic activity (fibrosarcoma cells): no cytotoxic activity

vanadium(V) species by 51V NMR [1, 7]: a weak, broad peak at −543 ppm
Molecule: [Ru(pbt)2(tpphz)VO(sal-L-tryp)]Cl2
light enhancement of cytopathic effect compared to dark toxicity, HFF (HFF cells): no effect
